Assay results collected from several papers.
Organism: Plasmodium falciparum
Effect on: parasite growth

SMILES	technique	strain	time	notes	IC50
O=C(Nc1ccccc1-c1nc2c(C(=O)O)cccc2o1)c1ccccc1	SYBR Green			blood stage	75800 nM
CCN(CC)CCCC(C)Nc1ccnc2cc(Cl)ccc12 (stereo not drawn)	LDH				206 nM
COC1=CC(c2ccc[nH]2)=NC1=Cc1ccc(CCCCCCCCCCO)[nH]1		D6		blood stage	108 nM
Cc1cccc(C(=O)O)c1NC(=O)c1cccc(-c2ccccc2)c1	resazurin	NF54	48 h	gametocyte	665 nM
C[C@@H]1CC[C@H]2[C@@H](C)C(=O)O[C@@H]3O[C@@]4(C)CC[C@@H]1[C@]32OO4		W2	72 h	drug-resistant strain, blood stage	0.0038 µg/mL
O=C1C(O)=C([C@H]2CC[C@H](c3ccc(Cl)cc3)CC2)C(=O)c2ccccc21		3D7	72 h	blood stage	0.4 nM
C=CCCCCCCCCCCCC(O)CC(O)CO (stereo not drawn)		D6		blood stage	29.7 µg/mL
Clc1ccc2c(c1)nc(NCCNCc1ccccc1)n2Cc1ccccc1		NF54		blood stage	86 nM
Cc1onc(-c2ccccc2)c1-c1ccc(S(N)(=O)=O)cc1	SYBR Green			blood stage	> 100000 nM
O=C(O)c1cc(F)ccc1NC(=O)c1ccccc1-c1ccccc1	resazurin	NF54	48 h	gametocyte	674 nM
NCCCNc1nc2ccccc2n1Cc1ccccc1		NF54		blood stage	4090 nM
C[C@H]1[C@@H](O)O[C@@H]2O[C@@]3(C)CC[C@H]4[C@H](C)CC[C@@H]1[C@@]24OO3		3D7	72 h	blood stage	5.8 nM
Cc1cc(NCCc2ccccc2)nc(N=C(N)Nc2ccc(Cl)cc2)n1	SYBR Green			blood stage	280 nM
Fc1cc(F)cc(-c2nc3c(N4CCC(CN5CCN(CC(F)(F)F)CC5)CC4)nccc3[nH]2)c1		NF54		blood stage	< 100 nM
O=C(O)/C=C/C=C/c1cccc(Oc2cc(Cl)cc(Cl)c2)c1	SYBR Green			blood stage	54200 nM
C#CCCCCCCCCC=CCC(O)CC(O)CO (stereo not drawn)		D6		blood stage	> 47.6 µg/mL
CCN(CC)CCCC(C)Nc1ccnc2cc(Cl)ccc12 (stereo not drawn)		D6		blood stage	10 nM
O=C(Nc1c(F)cccc1C(=O)O)c1cccc(-c2ccccc2)c1	resazurin	NF54	48 h	gametocyte	> 10000 nM
C#CCCCCCCCCCCCC(O)CC(O)CO (stereo not drawn)		D6		blood stage	25.9 µg/mL
CCCCCCCc1c(O)cc(CC=C(C)C)c(O)c1C=O		W2	72 h	drug-resistant strain, blood stage	2.7 µg/mL

SMILES	technique	strain	time	notes	IC50
CCN(CC)CCCC(C)Nc1ccnc2cc(Cl)ccc12 (stereo not drawn)		D6	72 h	blood stage	0.01 µg/mL
C[C@@H]1CC[C@H]2[C@@H](C)C(=O)O[C@@H]3O[C@@]4(C)CC[C@@H]1[C@]32OO4		W2		drug-resistant strain, blood stage	0.009 µg/mL
CN1CCN(C2CCN(c3nccc4[nH]c(-c5cccc(C#N)c5)nc34)CC2)CC1		NF54		blood stage	< 100 nM
Cc1ccc2oc(-c3cc(NC(=O)Cc4ccccc4)ccc3Cl)nc2c1	SYBR Green			blood stage	23400 nM
CCN(CC)CCCC(C)Nc1ccnc2cc(Cl)ccc12 (stereo not drawn)		NF54		blood stage	8 nM
Clc1ccc2c(nc(N3CCNCC3)n2Cc2ccccc2)c1Cl		NF54		blood stage	55 nM
C[C@@]12CC[C@@H](O)[C@]3(C)C4=CC(=O)OCC4=C[C@@H](OC1=O)C23 (stereo partly drawn)		W2	72 h	drug-resistant strain, blood stage	0.67 µg/mL
c1ccc(Cn2c(N3CCNCC3)nc3cc(-c4ccccc4)ccc32)cc1		NF54		blood stage	6960 nM
O=C(Nc1ccc(F)cc1C(=O)O)c1ccc(-c2ccccc2)cc1		NF54	48 h	blood stage	> 10000 nM
CC(=O)Nc1ccc(-c2ccc3ncc4c(c3c2)n(-c2cccc(C(F)(F)F)c2)c(=O)n4C)cn1	resazurin	3D7		gametocyte	< 100 nM
CO[C@H]1C[C@@H](C[C@H](C)[C@H]2CC(=O)[C@@H](C)/C=C(\C)[C@H](O)[C@H](OC)C(=O)[C@@H](C)C[C@@H](C)/C=C/C=C/C=C(\C)[C@H](OC)C[C@H]3CC[C@H](C)[C@](O)(O3)C(=O)C(=O)N3CCCC[C@@H]3C(=O)O2)CC[C@@H]1OCCO (racemic)	SYBR Green			blood stage	1250 nM
COC1=CC(c2cccn2C)=NC1=Cc1ccc(CCCCCCCCCC(C)O)[nH]1 (stereo not drawn)		D6		blood stage	2330 nM
NCCCNc1nc2cc(Br)ccc2n1Cc1ccccc1		NF54		blood stage	382 nM
CC(C)Cn1c(=O)n(C)c(=O)c2c(-c3cncn3C)n(Cc3cccc4ccccc34)nc21	SYBR Green			blood stage	4820 nM
FC(F)(F)c1ccc2c(c1)nc(N1CCNCC1)n2Cc1ccccc1		NF54		blood stage	310 nM
C/C=C/C=C/C=C/c1c(O)cc(CC=C(C)C)c(O)c1C=O		W2	72 h	drug-resistant strain, blood stage	1.1 µg/mL
FC(F)(F)c1ccc(CNCCNc2nc3cc(Cl)ccc3n2Cc2ccccc2)cc1		NF54		blood stage	2780 nM
CCN(CC)CCCC(C)Nc1ccnc2cc(Cl)ccc12 (stereo not drawn)		3D7	96 h	blood stage	3 nM
Cc1ccc(C(=O)Nc2ccc(S(=O)(=O)O)c3cc(S(=O)(=O)O)cc(S(=O)(=O)O)c23)cc1NC(=O)c1cccc(NC(=O)Nc2cccc(C(=O)Nc3cc(C(=O)Nc4ccc(S(=O)(=O)O)c5cc(S(=O)(=O)O)cc(S(=O)(=O)O)c45)ccc3C)c2)c1	SYBR Green			blood stage	> 100000 nM
